In publication PMC10884804 (Food Chemistry: X, 2024):
Ends that are not written are not given here. * marks the point of attachment. Dodecyl = CCCCCCCCCCCC*; Octyl = CCCCCCCC*

Experiments:
[1] = tested on: Shewanella; experiment: MIC by two-fold serial dilution; format: cell-based; details: for MIC: two-fold serial dilution, at least three repeats
[2] = tested on: Pseudomonas; experiment: MIC by two-fold serial dilution; format: cell-based; details: for MIC: two-fold serial dilution, at least three repeats
[3] = Circular dichroism secondary structure; format: physicochemical; details: aqueous solution, 190–270 nm
Method in brief: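 The test compound was dissolved in sterile PBS and in 2.5 % SDS buffer (a membrane-mimetic hydrophobic environment), then filtered through 0.22 µm. Spectra were scanned at 190-270 nm with 1 nm bandwidth and 0.5 s interval in a 0.1 cm cuvette. Ellipticity (mdeg) was converted to molar residue ellipticity using residue number, peptide concentration and path length.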

[4] = Self-assembly morphology by TEM; format: physicochemical; details: aqueous solution, 1 mM
[5] = tested on: Shewanella; experiment: Cell membrane permeability, PI/FDA flow cytometry; format: cell-based; details: peptide at MIC, 37℃, 1 h; for bacteria distributed in Q1 and Q2 regions (disturbed membranes): Shewanella, sum of Q1 and Q2
[6] = tested on: Shewanella; experiment: Cell wall permeability; format: cell-based; details: peptide at MIC, 37℃, 4 h
Method in brief: (§1)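 Bacteria from a national culture collection were incubated with the test compound at the MIC (the control received an equal volume of sterile water) at 37°C for 4 h. Samples were centrifuged at 4°C and 5000 x g for 10 min, and alkaline phosphatase (AKP) was measured in the supernatant. Each experiment was done at least three times, reported as mean ± SD.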

[7] = tested on: Pseudomonas; experiment: Cell membrane permeability, PI/FDA flow cytometry; format: cell-based; details: peptide at MIC, 37℃, 1 h, sum of Q1 and Q2
[8] = tested on: Pseudomonas; experiment: Ultrastructural observation of treated bacteria; format: cell-based; details: cells treated with peptide
[9] = tested on: Pseudomonas; experiment: Cell wall permeability; format: cell-based; details: peptide at MIC, 37℃, 4 h
Method in brief: as §1

Substance | MIC [1] | MIC [2] | secondary structure [3] | self-assembly morphology [4] | antibacterial activity (in words) ([1]; bacterial survival rate, S.2) | antibacterial activity (in words) ([2]; bacterial survival rate, S.2) | bacteria in Q1 region (PI-positive, FDA-negative) ([5]; Shewanella (Fig. 4D), flow cytometry) | bacteria distributed in Q1 and Q2 regions (disturbed membranes) [5] | cell wall permeability (AKP leakage) [6] | bacteria distributed in Q1 and Q2 regions (disturbed membranes) [7] | morphological changes of bacterial cells (TEM) [8] | cell wall permeability (AKP leakage) [9]
AKATKAAKALLKLWLL [AL-16] | 128 µM | 16 µM | – | – | – | – | – | – | – | – | – | –
APATPAAPALLPLWLL [AP-16] | – | – | randomly curled structure | did not exhibit an evident self-assembly morphology | no significant antibacterial activity | no significant antibacterial activity | – | – | – | – | – | –
C8-AL-16: AL-16 with alkyl chain (C8) attached to the N-terminus (Octyl-AKATKAAKALLKLWLL) | 4 µM | 4 µM | β-folded structure | nanospheres in the form of micelles | – | – | 38.80% | > 98% | significantly enhanced | > 98% | disrupted by lysis, and the contents leaked, resulting in serious damage | significantly enhanced
C12-AL-16: AL-16 with alkyl chain (C12) attached to the N-terminus (Dodecyl-AKATKAAKALLKLWLL) | 4 µM | 4 µM | α-helix | nanospheres in the form of micelles | – | – | – | > 98% | – | > 98% | bacterial contents were lost; however, the basic membrane structure was maintained | –
